Assay results from ChEMBL document CHEMBL4706495, “A novel class of small molecule inhibitors with radioprotective properties” (Eur J Med Chem, 2020).

What was measured:
[1] = test system: A2780; test: Cytotoxicity against human A2780 cells assessed as cell viability at 10 uM measured after 48 hrs by WST-1 assay relative to control; format: functional; conditions: read-out: Activity
In short: (§1)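 Ten-line human panel (9 cancer, 1 non-cancerous). Cells were seeded at a pre-established optimal density (500–30 × 10³ per well) and settled overnight. Compounds came from 10 mM DMSO stocks and were tested at two concentrations. WST-1 readout followed the manufacturer's protocol at the end of cultivation. Viability is expressed as % of untreated control cells, mean of three independent experiments.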

[2] = test system: HT-29; test: Cytotoxicity against human HT-29 cells assessed as cell viability at 100 uM measured after 48 hrs by WST-1 assay relative to control; format: functional; conditions: read-out: Activity; in short: as §1
[3] = test system: MCF7; test: Cytotoxicity against human MCF7 cells assessed as cell viability at 10 uM measured after 48 hrs by WST-1 assay relative to control; format: functional; conditions: read-out: Activity; in short: as §1
[4] = test system: HeLa; test: Cytotoxicity against human HeLa cells assessed as cell viability at 10 uM measured after 48 hrs by WST-1 assay relative to control; format: functional; conditions: read-out: Activity; in short: as §1
[5] = Cytotoxicity against human MRC5 cells assessed as cell viability at 10 uM measured after 48 hrs by WST-1 assay relative to control; format: cell-based; conditions: read-out: Activity; in short: as §1
[6] = Cytotoxicity against human MRC5 cells assessed as cell viability at 100 uM measured after 48 hrs by WST-1 assay relative to control; format: cell-based; conditions: read-out: Activity; in short: as §1
[7] = test system: A2780; test: Cytotoxicity against human A2780 cells assessed as cell viability at 100 uM measured after 48 hrs by WST-1 assay relative to control; format: functional; conditions: read-out: Activity; in short: as §1
[8] = test system: MOLT-4; test: Cytotoxicity against human MOLT-4 cells assessed as cell viability at 100 uM measured after 48 hrs by WST-1 assay relative to control; format: functional; conditions: read-out: Activity; in short: as §1
[9] = test system: A549; test: Cytotoxicity against human A549 cells assessed as maximum tolerated concentration incubated for 24 hrs by MTT assay; format: functional
In short: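 A-549 cells in DMEM with 10% FBS and 1% penicillin-streptomycin, left to attach overnight. Compounds made up in PBS, serially diluted in DMEM, incubated 24 h, then viability read by MTT reduction against untreated controls on each plate. MTC taken as the highest concentration showing no significant difference from non-treated control (t-test).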

[10] = test system: Jurkat; test: Cytotoxicity against human Jurkat cells assessed as cell viability at 10 uM measured after 48 hrs by WST-1 assay relative to control; format: functional; conditions: read-out: Activity; in short: as §1
[11] = test system: MOLT-4; test: Radioprotective activity against gamma irradiation-induced apoptosis in human MOLT-4 cells assessed as viable cells at 100 uM pretreated with compound for 1 hr followed by gamma irradiation and measured after 24 hrs by annexinV/propidium iodide staining based flow cytometry (reference value: 40 %); format: functional; conditions: MOLT-4, light or radiation study, time 25 hrs, read-out: Activity
[12] = test system: A549; test: Cytotoxicity against human A549 cells assessed as reduction in cell viability incubated for 24 hrs by MTT assay; format: functional, cell-based; conditions: A549, 24 h
In short: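 A-549 cells in DMEM with 10% FBS and 1% penicillin-streptomycin were attached overnight. Compounds were prepared in PBS and serially diluted in DMEM, then incubated 24 h. Viability was read by colorimetric MTT reduction against an untreated control on each plate (100%). IC50 came from four-parameter nonlinear regression of the log concentration-response curve, mean ± SEM. MTC is the highest concentration not differing from control (t-test).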

[13] = test system: MOLT-4; test: Cytotoxicity against human MOLT-4 cells assessed as cell viability at 10 uM measured after 48 hrs by WST-1 assay relative to control; format: functional; conditions: read-out: Activity; in short: as §1
[14] = test system: SAOS-2; test: Cytotoxicity against human SAOS-2 cells assessed as cell viability at 10 uM measured after 48 hrs by WST-1 assay relative to control; format: functional; conditions: read-out: Activity; in short: as §1
[15] = test system: Jurkat; test: Cytotoxicity against human Jurkat cells assessed as cell viability at 100 uM measured after 48 hrs by WST-1 assay relative to control; format: functional; conditions: read-out: Activity; in short: as §1
[16] = test system: PANC-1; test: Cytotoxicity against human PANC-1 cells assessed as cell viability at 10 uM measured after 48 hrs by WST-1 assay relative to control; format: functional; conditions: read-out: Activity; in short: as §1
[17] = test system: A549; test: Cytotoxicity against human A549 cells assessed as cell viability at 10 uM measured after 48 hrs by WST-1 assay relative to control; format: functional; conditions: read-out: Activity; in short: as §1
[18] = test system: PANC-1; test: Cytotoxicity against human PANC-1 cells assessed as cell viability at 100 uM measured after 48 hrs by WST-1 assay relative to control; format: functional; conditions: read-out: Activity; in short: as §1
[19] = test system: HeLa; test: Cytotoxicity against human HeLa cells assessed as cell viability at 100 uM measured after 48 hrs by WST-1 assay relative to control; format: functional; conditions: read-out: Activity; in short: as §1
[20] = test system: A549; test: Cytotoxicity against human A549 cells assessed as cell viability at 100 uM measured after 48 hrs by WST-1 assay relative to control; format: functional; conditions: read-out: Activity; in short: as §1
[21] = test system: SAOS-2; test: Cytotoxicity against human SAOS-2 cells assessed as cell viability at 100 uM measured after 48 hrs by WST-1 assay relative to control; format: functional; conditions: read-out: Activity; in short: as §1
[22] = test system: MCF7; test: Cytotoxicity against human MCF7 cells assessed as cell viability at 100 uM measured after 48 hrs by WST-1 assay relative to control; format: functional; conditions: read-out: Activity; in short: as §1
[23] = test system: HT-29; test: Cytotoxicity against human HT-29 cells assessed as cell viability at 10 uM measured after 48 hrs by WST-1 assay relative to control; format: functional; conditions: read-out: Activity; in short: as §1
[24] = Toxicity in C57Bl/6 mouse assessed as average body weight at 100 mg/kg, ip and measured immediately (reference value: 26.3 +/- 2.4 g); format: organism-based; conditions: in vivo
[25] = test system: Mus musculus; test: Radioprotective activity in C57Bl/6 mouse assessed as median survival time at 100 mg/kg, ip administered 5 min prior to gamma-irradation at 8.5 Gy and measured after 30 days (reference value: 12 days); format: functional
[26] = test system: Mus musculus; test: Radioprotective activity in C57Bl/6 mouse assessed as average body weight at 100 mg/kg, ip administered 5 min prior to gamma-irradation at 8.5 Gy and measured immediately (reference value: 25.4 +/- 2.6 g); format: functional
[27] = test system: Mus musculus; test: Radioprotective activity in C57Bl/6 mouse assessed as average body weight at 100 mg/kg, ip administered 5 min prior to gamma-irradation at 8.5 Gy and measured after 30 days; format: functional
[28] = Toxicity in C57Bl/6 mouse assessed as change in body weight at 100 mg/kg, ip measured after 30 days (reference value: 103 +/- 12 %); format: organism-based; conditions: in vivo, 720 h, time 30 day
[29] = Toxicity in C57Bl/6 mouse assessed as average body weight at 100 mg/kg, ip measured after 30 days (reference value: 27 +/ 3.2 g); format: organism-based; conditions: in vivo, 720 h, time 30 day
[30] = test system: Mus musculus; test: Radioprotective activity in C57Bl/6 mouse assessed as body weight gain at 100 mg/kg, ip administered 5 min prior to gamma-irradation at 8.5 Gy measured after 30 days relative to control; format: functional
[31] = Toxicity in C57Bl/6 mouse assessed as adverse effects at 100 mg/kg, ip measured after 30 days; format: organism-based; conditions: in vivo, 720 h, time 30 day
In short: (§2)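 Safety in C57Bl/6 mice (27 ± 3 g) given a single 100 mg/kg i.p. injection without irradiation. Deaths, adverse effects and body weight followed over 30 days against an untreated control group. Weight reported as change from day 0.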

[32] = Toxicity in C57Bl/6 mouse assessed as mouth death at 100 mg/kg, ip measured after 30 days; format: organism-based; conditions: in vivo, 720 h, time 30 day; in short: as §2

| SMILES | viability at 10 µM [1] [%] | viability at 100 µM [2] [%] | viability at 10 µM [3] [%] | viability at 10 µM [4] [%] | viability at 48 h, 100 µM [6] [%] | viability at 100 µM [7] [%] | viability at 100 µM [8] [%] | MTD [9] [mM] | viability at 10 µM [10] [%] | viability at 100 µM [11] [%] | IC50 [12] [mM] | viability at 10 µM [13] [%] | viability at 10 µM [14] [%] | viability at 100 µM [15] [%] | viability at 10 µM [16] [%] | viability at 10 µM [17] [%] | viability at 100 µM [18] [%] | viability at 100 µM [19] [%] | viability at 100 µM [20] [%] | viability at 100 µM [21] [%] | other results |
| --- | --- | --- | --- | --- | --- | --- | --- | --- | --- | --- | --- | --- | --- | --- | --- | --- | --- | --- | --- | --- | --- |
| Cc1ccc(C(C)C)c(OCC(O)CN2CCN(CCO)CC2)c1 (configuration not stated) | 100 | 64 | 100 | 105 | 90 | 90 | 90 | 0.16 | 97 | 58 | 0.36 | 87 | 93 | 98 | 91 | 90 | 125 | 132 | 114 | 109 | viability at 48 h, 10 µM [5]: 102%; viability at 100 µM [22]: 85%; viability at 10 µM [23]: 93% |
| OCCN1CCN(CC(O)COc2ccccc2)CC1 (configuration not stated) | 96 | 97 | 104 | 95 | 101 | 96 | 96 | 0.59 | 104 | 57 | 5.78 | 92 | 102 | 91 | 90 | 97 | 108 | 107 | 99 | 96 | viability at 48 h, 10 µM [5]: 101%; viability at 100 µM [22]: 98%; viability at 10 µM [23]: 97% |
| COc1cccc(OC)c1OCC(O)CN1CCN(CCO)CC1 (configuration not stated) | 95 | 141 | 101 | 101 | 115 | 83 | 76 | 1.56 | 110 | 61 | 7.81 | 105 | 106 | 84 | 104 | 97 | 115 | 94 | 99 | 82 | Activity [24]: 27 g; MST [25]: 12 days; Activity [26]: 27.3 g; Activity [27]: 27.7 g; Activity [28]: 102%; Activity [29]: 27.6 g; Activity [30]: 109%; Activity [31]: Non-Toxic; viability at 100 µM [22]: 90%; Activity [32]: Non-Toxic; viability at 10 µM [23]: 102% |
